Legend:
Pseudomonas aeruginosa [1] = assay: Antimicrobial activity against wild type Pseudomonas aeruginosa PAO1 incubated for 18 hrs by broth microdilution method; type: functional; conditions: PAO1, 18 h
How it was run: (§1)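 Broth microdilution per CLSI: overnight cultures set to 0.5 McFarland in saline, diluted 1:50 in Mueller-Hinton broth to a final 5 × 10^5 CFU/mL, added to 2-fold serial dilutions, incubated 18 h at 37 °C; MIC is the lowest concentration without visible turbidity, confirmed at 590 nm.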

Pseudomonas aeruginosa [2] = assay: Synergistic antibacterial activity against wild type Pseudomonas aeruginosa PAO1 assessed as fractional inhibitory concentration index in presence of moxifloxacin incubated for 18 hrs by broth microdilution method; type: functional
How it was run: (§2)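 Checkerboard synergy assay. Antibiotic and adjuvant in twofold dilutions in Mueller-Hinton broth. Inoculum 5 × 10^5 CFU/mL from a 0.5 McFarland suspension, 18 h at 37 °C, MIC read by turbidity and confirmed at 590 nm. FIC = MIC in combination / MIC alone for each agent, FICI = sum. Interpreted as ≤0.5 synergy, 0.5–4 no interaction, >4 antagonism.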

Pseudomonas aeruginosa [3] = assay: Synergistic antibacterial activity against wild type Pseudomonas aeruginosa PAO1 assessed as fractional inhibitory concentration index in presence of minocycline incubated for 18 hrs by broth microdilution method; type: functional
How it was run: (§3)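 Checkerboard titration of the adjuvant against the antibiotic, run under the CLSI microdilution conditions (MHB, 5 × 10^5 CFU/mL, 18 h, 37 °C). Each agent's FIC is its MIC in combination divided by its MIC alone; FICI is the sum of the two FICs. FICI ≤0.5 was read as synergy, >0.5–4.0 as no interaction, and >4.0 as antagonism.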

Pseudomonas aeruginosa [4] = assay: Synergistic antibacterial activity against wild type Pseudomonas aeruginosa PAO1 assessed as fractional inhibitory concentration index in presence of rifampicin incubated for 18 hrs by broth microdilution method; type: functional; how it was run: as §2
Pseudomonas aeruginosa [5] = assay: Antimicrobial activity against MDR/XDR Pseudomonas aeruginosa isolate 100036 harboring GyrA Thr83Ile mutant incubated for 18 hrs by broth microdilution method; type: functional; conditions: isolate 100036, 18 h; how it was run: as §1
Pseudomonas aeruginosa [6] = assay: Antimicrobial activity against MDR/XDR Pseudomonas aeruginosa isolate PA259-96918 harboring GyrA Thr83Ile mutant incubated for 18 hrs by broth microdilution method; type: functional; conditions: isolate PA259-96918, 18 h; how it was run: as §1
Pseudomonas aeruginosa [7] = assay: Antimicrobial activity against MDR/XDR Pseudomonas aeruginosa isolate PA264-104354 harboring GyrA Thr83Ile mutant incubated for 18 hrs by broth microdilution method; type: functional; conditions: isolate PA264-104354, 18 h; how it was run: as §1
Pseudomonas aeruginosa [8] = assay: Synergistic antibacterial activity against MDR/XDR Pseudomonas aeruginosa isolate PA260-97103 harboring GyrA T83I mutant assessed as fractional inhibitory concentration index in presence of moxifloxacin incubated for 18 hrs by broth microdilution method; type: functional; how it was run: as §2
Pseudomonas aeruginosa [9] = assay: Synergistic antibacterial activity against MDR/XDR Pseudomonas aeruginosa isolate PA260-97103 harboring GyrA T83I mutant assessed as fractional inhibitory concentration index in presence of ciprofloxacin incubated for 18 hrs by broth microdilution method; type: functional; how it was run: as §2
Pseudomonas aeruginosa [10] = assay: Synergistic antibacterial activity against MDR/XDR Pseudomonas aeruginosa isolate PA262-101856 harboring GyrA T83I mutant assessed as fractional inhibitory concentration index in presence of ciprofloxacin incubated for 18 hrs by broth microdilution method; type: functional; how it was run: as §2
Pseudomonas aeruginosa [11] = assay: Synergistic antibacterial activity against MDR/XDR Pseudomonas aeruginosa isolate 100036 harboring GyrA T83I mutant assessed as fractional inhibitory concentration index in presence of ciprofloxacin incubated for 18 hrs by broth microdilution method; type: functional; how it was run: as §2
Pseudomonas aeruginosa [12] = assay: Synergistic antibacterial activity against MDR/XDR Pseudomonas aeruginosa isolate 101885 harboring GyrA T83I mutant assessed as fractional inhibitory concentration index in presence of ciprofloxacin incubated for 18 hrs by broth microdilution method; type: functional; how it was run: as §2
Pseudomonas aeruginosa [13] = assay: Synergistic antibacterial activity against MDR/XDR Pseudomonas aeruginosa isolate PA259-96918 harboring GyrA T83I mutant assessed as fractional inhibitory concentration index in presence of moxifloxacin incubated for 18 hrs by broth microdilution method; type: functional; how it was run: as §2
Pseudomonas aeruginosa [14] = assay: Synergistic antibacterial activity against MDR/XDR Pseudomonas aeruginosa isolate 101243 devoid of GyrA T83I mutant assessed as fractional inhibitory concentration index in presence of moxifloxacin incubated for 18 hrs by broth microdilution method; type: functional; how it was run: as §2
Pseudomonas aeruginosa [15] = assay: Synergistic antibacterial activity against MDR/XDR Pseudomonas aeruginosa isolate 101243 devoid of GyrA T83I mutant assessed as fractional inhibitory concentration index in presence of ciprofloxacin incubated for 18 hrs by broth microdilution method; type: functional; how it was run: as §2
Pseudomonas aeruginosa [16] = assay: Synergistic antibacterial activity against MDR/XDR Pseudomonas aeruginosa isolate PA260-97103 harboring GyrA T83I mutant assessed as fractional inhibitory concentration index in presence of minocycline incubated for 18 hrs by broth microdilution method; type: functional; how it was run: as §2
Pseudomonas aeruginosa [17] = assay: Synergistic antibacterial activity against MDR/XDR Pseudomonas aeruginosa isolate 101885 harboring T83I mutant assessed as fractional inhibitory concentration index in presence of minocycline incubated for 18 hrs by broth microdilution method; type: functional; how it was run: as §2
Pseudomonas aeruginosa [18] = assay: Synergistic antibacterial activity against MDR/XDR Pseudomonas aeruginosa isolate PA259-96918 harboring GyrAT83I mutant assessed as fractional inhibitory concentration index in presence of minocycline incubated for 18 hrs by broth microdilution method; type: functional; how it was run: as §2
Pseudomonas aeruginosa [19] = assay: Synergistic antibacterial activity against MDR/XDR Pseudomonas aeruginosa isolate PA264-104354 harboring GyrA T83I mutant assessed as fractional inhibitory concentration index in presence of minocycline incubated for 18 hrs by broth microdilution method; type: functional; how it was run: as §2
Pseudomonas aeruginosa [20] = assay: Synergistic antibacterial activity against MDR/XDR Pseudomonas aeruginosa isolate 100036 harboring T83I mutant assessed as fractional inhibitory concentration index in presence of rifampicin incubated for 18 hrs by broth microdilution method; type: functional; how it was run: as §2
Pseudomonas aeruginosa [21] = assay: Synergistic antibacterial activity against MDR/XDR Pseudomonas aeruginosa isolate PA259-96918 harboring T83I mutant assessed as fractional inhibitory concentration index in presence of rifampicin incubated for 18 hrs by broth microdilution method; type: functional; how it was run: as §2
Pseudomonas aeruginosa [22] = assay: Synergistic antibacterial activity against MDR/XDR Pseudomonas aeruginosa isolate PA264-104354 harboring T83I mutant assessed as fractional inhibitory concentration index in presence of rifampicin incubated for 18 hrs by broth microdilution method; type: functional; how it was run: as §2
Klebsiella pneumoniae = assay: Synergistic antibacterial activity against Klebsiella pneumoniae 116381 assessed as fractional inhibitory concentration index in presence of minocycline incubated for 18 hrs by broth dilution method; type: functional; how it was run: as §3
Enterobacter cloacae [23] = assay: Synergistic antibacterial activity against Enterobacter cloacae 117029 assessed as fractional inhibitory concentration index in presence of minocycline incubated for 18 hrs by broth dilution method; type: functional; how it was run: as §3
Enterobacter cloacae [24] = assay: Synergistic antibacterial activity against Enterobacter cloacae 117029 assessed as fractional inhibitory concentration index in presence of rifampicin incubated for 18 hrs by broth dilution method; type: functional; how it was run: as §3
[25] = Retention time of the compound by HPLC analysis; type: physicochemical
HepG2 [26] = assay: Cytotoxicity against human HepG2 cells at 50 uM incubated for 48 hrs by PrestoBlue dye based fluorescence assay; type: cell-based; conditions: hepg2, 48 h
HepG2 [27] = assay: Cytotoxicity against human HepG2 cells at 50 uM incubated for 48 hrs in presence of 50 uM rifampicin by PrestoBlue dye based fluorescence assay; type: cell-based; conditions: hepg2, 48 h
HEK293 = assay: Cytotoxicity against HEK293 cells at 50 uM incubated for 48 hrs in presence of 50 uM rifampicin by PrestoBlue dye based fluorescence assay; type: cell-based; conditions: human, hek293, 48 h

In the case of `COc1c(N2C[C@@H]3CCCN(CCCCCCCCCCCCO[C@@H]4[C@@H](O)[C@H](N)C[C@H](N)[C@H]4O[C@H]4O[C@H](CN)[C@@H](O)C[C@H]4N)[C@@H]3C2)c(F)cc2c(=O)c(C(=O)O)cn(C3CC3)c12.Cl.Cl.Cl.Cl.Cl`, the MIC (Pseudomonas aeruginosa [1]) was 32 µg/mL, the “fractional inhibitory concentration index (FICI)” value (Pseudomonas aeruginosa [2]) was 0.25 and the “fractional inhibitory concentration index (FICI)” value (Pseudomonas aeruginosa [3]) was 0.38. The “fractional inhibitory concentration index (FICI)” value (Pseudomonas aeruginosa [4]) was 0.07, the MIC (Pseudomonas aeruginosa [5]) was 128 µg/mL and the MIC (Pseudomonas aeruginosa [6]) was over 256 µg/mL. The MIC (Pseudomonas aeruginosa [7]) was 256 µg/mL, the “fractional inhibitory concentration index (FICI)” value (Pseudomonas aeruginosa [8]) was 0.13 and the “fractional inhibitory concentration index (FICI)” value (Pseudomonas aeruginosa [9]) was 0.25. For the same molecule, the “fractional inhibitory concentration index (FICI)” value (Pseudomonas aeruginosa [10]) was 0.25 - 0.28, the “fractional inhibitory concentration index (FICI)” value (Pseudomonas aeruginosa [11]) was 0.56 and the “fractional inhibitory concentration index (FICI)” value (Pseudomonas aeruginosa [12]) was over 1. The “fractional inhibitory concentration index (FICI)” value (Pseudomonas aeruginosa [13]) was 0.06 - 0.07, the “fractional inhibitory concentration index (FICI)” value (Pseudomonas aeruginosa [14]) was 0.16 and the “fractional inhibitory concentration index (FICI)” value (Pseudomonas aeruginosa [15]) was 0.25. For the same molecule, the “fractional inhibitory concentration index (FICI)” value (Pseudomonas aeruginosa [16]) was 0.09, the “fractional inhibitory concentration index (FICI)” value (Pseudomonas aeruginosa [17]) was 0.07 and the “fractional inhibitory concentration index (FICI)” value (Pseudomonas aeruginosa [18]) was 0.03 - 0.04. For the same molecule, the “fractional inhibitory concentration index (FICI)” value (Pseudomonas aeruginosa [19]) was 0.05, the “fractional inhibitory concentration index (FICI)” value (Pseudomonas aeruginosa [20]) was 0.01 and the “fractional inhibitory concentration index (FICI)” value (Pseudomonas aeruginosa [21]) was 0.004 - 0.01. For the same molecule, the “fractional inhibitory concentration index (FICI)” value (Pseudomonas aeruginosa [22]) was 0.02, the “fractional inhibitory concentration index (FICI)” value (Klebsiella pneumoniae) was 0.063 - 78 and the “fractional inhibitory concentration index (FICI)” value (Enterobacter cloacae [23]) was 0.19. For the same molecule, the “fractional inhibitory concentration index (FICI)” value (Enterobacter cloacae [24]) was 0.06, the Retention_time [25] was 14.585 min and the Activity (HepG2 [26]) was “Non-Toxic”. For the same molecule, the Activity (HepG2 [27]) was “Non-Toxic” and the Activity (HEK293) was “Non-Toxic”.

In the case of `Cl.Cl.Cl.Cl.Cl.NC[C@H]1O[C@H](O[C@H]2[C@H](OCCCCCCCCCCCCN3CCN(c4cc5c(cc4F)c(=O)c(C(=O)O)cn5C4CC4)CC3)[C@@H](O)[C@H](N)C[C@@H]2N)[C@H](N)C[C@@H]1O`, the MIC (Pseudomonas aeruginosa [1]) was 64 µg/mL, the “fractional inhibitory concentration index (FICI)” value (Pseudomonas aeruginosa [3]) was 0.047 and the “fractional inhibitory concentration index (FICI)” value (Pseudomonas aeruginosa [4]) was 0.047. For the same molecule, the MIC (Pseudomonas aeruginosa [6]) was over 128 µg/mL, the MIC (Pseudomonas aeruginosa [7]) was 128 µg/mL and the “fractional inhibitory concentration index (FICI)” value (Pseudomonas aeruginosa [18]) was 0.031 - 0.063. For the same molecule, the “fractional inhibitory concentration index (FICI)” value (Pseudomonas aeruginosa [19]) was 0.039, the “fractional inhibitory concentration index (FICI)” value (Pseudomonas aeruginosa [21]) was 0.008 - 0.016 and the “fractional inhibitory concentration index (FICI)” value (Pseudomonas aeruginosa [22]) was 0.039. For the same molecule, the “fractional inhibitory concentration index (FICI)” value (Klebsiella pneumoniae) was 0.063 - 0.07, the “fractional inhibitory concentration index (FICI)” value (Enterobacter cloacae [23]) was 0.125 and the “fractional inhibitory concentration index (FICI)” value (Enterobacter cloacae [24]) was 0.023. For the same molecule, the Retention_time [25] was 14.945 min, the Activity (HepG2 [26]) was “Non-Toxic” and the Activity (HepG2 [27]) was “Non-Toxic”. For the same molecule, the Activity (HEK293) was “Non-Toxic”.

In the case of `Cl.Cl.Cl.Cl.Cl.Cl.NC[C@H]1O[C@H](O[C@H]2[C@H](OCCCCCCCCCCN3CCN(Cc4cccc5ccccc45)CC3)[C@@H](O)[C@H](N)C[C@@H]2N)[C@H](N)C[C@@H]1O`, the MIC (Pseudomonas aeruginosa [1]) was 256 µg/mL, the “fractional inhibitory concentration index (FICI)” value (Pseudomonas aeruginosa [2]) was 0.05 and the “fractional inhibitory concentration index (FICI)” value (Pseudomonas aeruginosa [3]) was 0.09. For the same molecule, the “fractional inhibitory concentration index (FICI)” value (Pseudomonas aeruginosa [4]) was 0.02, the MIC (Pseudomonas aeruginosa [5]) was over 512 µg/mL and the MIC (Pseudomonas aeruginosa [6]) was over 512 µg/mL. The “fractional inhibitory concentration index (FICI)” value (Pseudomonas aeruginosa [8]) was 0.08, the “fractional inhibitory concentration index (FICI)” value (Pseudomonas aeruginosa [9]) was 0.38 and the “fractional inhibitory concentration index (FICI)” value (Pseudomonas aeruginosa [10]) was 0.13. The “fractional inhibitory concentration index (FICI)” value (Pseudomonas aeruginosa [11]) was 0.125 - 0.133, the “fractional inhibitory concentration index (FICI)” value (Pseudomonas aeruginosa [12]) was 0.13 and the “fractional inhibitory concentration index (FICI)” value (Pseudomonas aeruginosa [13]) was 0.016 - 0.023. The “fractional inhibitory concentration index (FICI)” value (Pseudomonas aeruginosa [14]) was 0.13, the “fractional inhibitory concentration index (FICI)” value (Pseudomonas aeruginosa [15]) was 0.16 and the “fractional inhibitory concentration index (FICI)” value (Pseudomonas aeruginosa [16]) was 0.09. For the same molecule, the “fractional inhibitory concentration index (FICI)” value (Pseudomonas aeruginosa [17]) was 0.04, the “fractional inhibitory concentration index (FICI)” value (Pseudomonas aeruginosa [18]) was 0.016 - 0.031 and the “fractional inhibitory concentration index (FICI)” value (Pseudomonas aeruginosa [20]) was 0.004 - 0.012. The “fractional inhibitory concentration index (FICI)” value (Pseudomonas aeruginosa [21]) was 0.004 - 0.006 and the Retention_time [25] was 12.917 min.

— ChEMBL document CHEMBL4354800, “Amphiphilic nebramine-based hybrids Rescue legacy antibiotics from intrinsic resistance in multidrug-resistant Gram-negative bacilli” (Eur J Med Chem, 2019)
